{"source": "ChEMBL document CHEMBL4673335", "about": "“Store-Operated Calcium Entry as a Therapeutic Target in Acute Pancreatitis: Discovery and Development of Drug-Like SOCE Inhibitors” (J Med Chem, 2020)", "key": {"HEK293 [1]": {"system": "HEK293", "test": "Cytotoxicity in HEK293 cells assessed as cell viability at 10 uM after 24 hrs by MTT assay", "format": "cell-based", "conditions": "human, hek293, 24 h", "how_it_was_run": "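MTT viability assay. HEK cells seeded at 20,000 per well, treated 24 h after plating for a further 24 h. MTT at 0.25 mg/mL final for 60 min at 37 °C. Crystals dissolved in isopropyl alcohol/HCl (1 M), absorbance read at 570 nm. Compounds diluted to 0.1% DMSO in culture medium.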"}, "ORAI1/STIM1": {"target": "ORAI1/STIM1 (Homo sapiens, UniProt Q13586+Q96D31)", "sequence (Q96D31 whole entry)": "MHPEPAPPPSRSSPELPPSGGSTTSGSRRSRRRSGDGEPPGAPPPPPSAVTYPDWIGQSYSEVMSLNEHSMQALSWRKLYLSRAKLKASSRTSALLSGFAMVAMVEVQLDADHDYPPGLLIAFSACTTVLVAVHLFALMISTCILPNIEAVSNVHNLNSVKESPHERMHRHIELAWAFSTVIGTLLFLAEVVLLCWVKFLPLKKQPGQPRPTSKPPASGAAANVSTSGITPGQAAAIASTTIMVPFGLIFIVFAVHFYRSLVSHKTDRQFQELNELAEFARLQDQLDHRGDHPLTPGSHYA", "sequence (Q13586 whole entry)": "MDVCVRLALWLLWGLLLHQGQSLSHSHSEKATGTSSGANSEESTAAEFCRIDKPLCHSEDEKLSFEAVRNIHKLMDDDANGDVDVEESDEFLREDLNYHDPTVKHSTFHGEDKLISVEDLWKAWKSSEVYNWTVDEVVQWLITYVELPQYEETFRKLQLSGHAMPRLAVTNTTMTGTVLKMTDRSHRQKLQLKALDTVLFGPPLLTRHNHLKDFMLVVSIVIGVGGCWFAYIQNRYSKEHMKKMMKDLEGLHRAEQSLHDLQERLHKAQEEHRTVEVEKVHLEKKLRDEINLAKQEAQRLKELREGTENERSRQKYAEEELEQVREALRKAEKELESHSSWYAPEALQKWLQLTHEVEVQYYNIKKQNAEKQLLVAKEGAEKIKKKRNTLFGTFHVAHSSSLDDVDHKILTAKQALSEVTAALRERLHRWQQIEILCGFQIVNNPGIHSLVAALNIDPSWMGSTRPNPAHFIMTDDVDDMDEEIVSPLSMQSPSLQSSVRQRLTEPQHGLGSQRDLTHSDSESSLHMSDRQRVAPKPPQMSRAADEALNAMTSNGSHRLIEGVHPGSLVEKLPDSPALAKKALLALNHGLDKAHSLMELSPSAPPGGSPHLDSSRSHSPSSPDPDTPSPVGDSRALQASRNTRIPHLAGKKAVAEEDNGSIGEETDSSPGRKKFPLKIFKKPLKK", "test": "Inhibition of STIM1/Orai1 (unknown origin) expressed in HEK293 cells assessed as reduction in tBHQ-induced calcium response", "format": "cell-based"}, "HEK293 [2]": {"system": "HEK293", "test": "Cytotoxicity in HEK293 cells assessed as cell viability at 50 uM after 72 hrs by MTT assay", "format": "cell-based", "conditions": "human, hek293, 72 h", "how_it_was_run": "(§1)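 MTT viability in HEK cells after 72 h treatment at 50 μM, with or without 100 μM uridine. MTT at 0.25 mg/mL final for 60 min at 37 °C, solubilized in isopropyl alcohol/HCl (1 M), absorbance read at 570 nm. Mean ± SEM, Student t-test against control.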"}, "HEK293 [3]": {"system": "HEK293", "test": "Cytotoxicity in HEK293 cells assessed as cell viability at 50 uM after 72 hrs in presence of excess uridine by MTT assay", "format": "cell-based", "conditions": "human, hek293, 72 h", "how_it_was_run": "as §1"}, "[4]": {"test": "Drug metabolism in mouse liver microsomes assessed as O-demethylation by high-resolution mass spectrometry", "format": "ADME, Microsome", "how_it_was_run": "(§2)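 Pooled male CD-1 mouse liver microsomes, phase I and glucuronidation (phase II) incubations. Substrate at 50 μM. Metabolites characterized by HRMS. For metabolic activation studies, 3 mM GSH added as trapping agent.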"}, "[5]": {"test": "Drug metabolism in mouse liver microsomes assessed as oxidation by high-resolution mass spectrometry", "format": "ADME, Microsome", "how_it_was_run": "as §2"}, "[6]": {"test": "Drug metabolism in mouse liver microsomes assessed as hydroxylation by high-resolution mass spectrometry", "format": "ADME, Microsome", "how_it_was_run": "as §2"}, "[7]": {"test": "Drug metabolism in mouse liver microsomes assessed as acyl glucuronide metabolite formation in presence of UDPGA by high-resolution mass spectrometry", "format": "ADME, Microsome", "how_it_was_run": "as §2"}, "[8]": {"test": "Half life in C57BL/6 mouse at 7 mg/kg, iv dosed as single administration measured up to 24 hrs", "format": "ADME, organism-based", "conditions": "in vivo"}, "[9]": {"test": "Clearance in C57BL/6 mouse at 7 mg/kg, iv dosed as single administration measured up to 24 hrs", "format": "ADME, organism-based", "conditions": "in vivo"}, "[10]": {"test": "Volume of distribution in C57BL/6 mouse at 7 mg/kg, iv dosed as single administration measured up to 24 hrs", "format": "ADME, organism-based", "conditions": "in vivo"}, "[11]": {"test": "Cmax in C57BL/6 mouse at 7 mg/kg, iv dosed as single administration measured up to 24 hrs", "format": "ADME, organism-based", "set-up": "route intravenous, dose 7 mg/kg, time <=24", "conditions": "in vivo"}, "HEK293 [12]": {"system": "HEK293", "test": "Cytotoxicity in HEK293 cells assessed as cell viability up to 60 uM after 72 hrs in presence of excess uridine by MTT assay", "format": "cell-based", "conditions": "human, hek293, 72 h"}, "[13]": {"test": "Thermodynamic aqueous solubility", "format": "physicochemical", "conditions": "read-out: Therm_solubility", "how_it_was_run": "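About 3 mg compound in 3 mL deionized water, vortexed, sonicated 5 min, then shaken overnight at 25 °C. Filtered through a 0.22 μm membrane, DMSO added, diluted about 1:10 in water. Quantified by LC–UV against DMSO standard solutions.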"}, "[14]": {"test": "Metabolic stability in mouse liver microsomes assessed as compound remaining after 1 hr", "format": "ADME, Microsome", "conditions": "read-out: Stabilty", "how_it_was_run": "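Pooled male CD-1 mouse liver microsomes (20 mg/mL protein stock), NADPH-activated. Substrate at 5 μM. Residual parent measured after 1 h incubation.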"}, "[15]": {"test": "Thermodynamic aqueous solubility at 6 mg/mL in saline containing 10% DMSO + 20% PEG400", "conditions": "buffer"}, "[16]": {"test": "Inhibition of CRAC (unknown origin)", "set-up": "species or system Homo sapiens"}, "[17]": {"target": "T1, ORAI1/STIM1 (Homo sapiens) (UniProt Q96D31+Q13586)", "T1 sequence (Q13586 23-685 partner limits assumed)": "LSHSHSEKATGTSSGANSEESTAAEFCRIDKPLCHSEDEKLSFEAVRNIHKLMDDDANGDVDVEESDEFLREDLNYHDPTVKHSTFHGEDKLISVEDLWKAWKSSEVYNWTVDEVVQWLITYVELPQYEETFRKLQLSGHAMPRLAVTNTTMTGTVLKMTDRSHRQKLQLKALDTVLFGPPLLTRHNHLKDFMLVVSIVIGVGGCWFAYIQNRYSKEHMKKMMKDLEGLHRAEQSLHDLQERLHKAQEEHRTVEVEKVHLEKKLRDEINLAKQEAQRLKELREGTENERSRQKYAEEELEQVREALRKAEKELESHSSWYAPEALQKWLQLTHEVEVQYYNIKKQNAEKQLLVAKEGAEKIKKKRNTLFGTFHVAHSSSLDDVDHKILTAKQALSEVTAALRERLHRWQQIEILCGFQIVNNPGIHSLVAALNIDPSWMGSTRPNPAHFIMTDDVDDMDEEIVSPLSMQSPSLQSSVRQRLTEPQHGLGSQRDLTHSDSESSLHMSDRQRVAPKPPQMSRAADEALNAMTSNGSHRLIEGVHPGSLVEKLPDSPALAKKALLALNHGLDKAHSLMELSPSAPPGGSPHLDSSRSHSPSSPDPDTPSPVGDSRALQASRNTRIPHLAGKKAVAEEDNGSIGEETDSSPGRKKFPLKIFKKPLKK", "T1 sequence (Q96D31 whole entry)": "as the sequence (Q96D31 whole entry) above", "test": "Inhibition of STIM1/Orai1 (unknown origin) expressed in HEK293 cells assessed as reduction in tBHQ-induced calcium response at 10 uM relative to control", "format": "cell-based", "conditions": "dose 10.0 µM", "how_it_was_run": "(§3)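 HEK cells, calcium imaging by fluorescence microscopy. Ca2+ added after 600 s and intracellular levels recorded. Traces averaged over 200 cells, then scored as AUC, peak amplitude and slope of the Ca2+ rise versus untreated control. Compound working solutions diluted from a 50 mM DMSO stock to 0.1% DMSO in physiologic buffer.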"}, "[18]": {"target": "T1, ORAI1/STIM1 (Homo sapiens)", "test": "Inhibition of STIM1/Orai1 (unknown origin) expressed in HEK293 cells assessed as reduction in tBHQ-induced calcium response by measuring decrease in calcium entry AUC at 10 uM relative to control", "format": "cell-based", "how_it_was_run": "as §3"}, "[19]": {"target": "T1, ORAI1/STIM1 (Homo sapiens)", "test": "Inhibition of STIM1/Orai1 (unknown origin) expressed in HEK293 cells assessed as reduction in tBHQ-induced calcium response by measuring decrease in peak amplitude of calcium entry at 10 uM relative to control", "format": "cell-based", "how_it_was_run": "as §3"}, "[20]": {"target": "T1, ORAI1/STIM1 (Homo sapiens)", "test": "Inhibition of STIM1/Orai1 (unknown origin) expressed in HEK293 cells assessed as reduction in tBHQ-induced calcium response by measuring decrease in slope of calcium entry at 10 uM relative to control", "format": "cell-based", "how_it_was_run": "as §3"}, "[21]": {"test": "Drug metabolism in mouse liver microsomes assessed as amide hydrolysis", "format": "ADME, Microsome", "how_it_was_run": "as §2"}, "[22]": {"test": "Drug metabolism in mouse liver microsomes assessed as O-demethylation", "format": "ADME, Microsome", "how_it_was_run": "as §2"}, "[23]": {"test": "Half life in C57BL/6 mouse ip dosed as single administration measured up to 24 hrs", "conditions": "in vivo"}}, "note": "Activity calls are given as the source filed them. The rule behind the calls is not given here.", "data": [{"smiles": "COc1cccc(-c2ccc(-n3cc(-c4cccc(C(=O)O)c4)nn3)cc2)c1OC", "values": [{"measurement": "Activity", "setting": "HEK293 [1]", "result": 85.6, "unit": "%"}, {"measurement": "IC50", "setting": "ORAI1/STIM1", "result": 0.851, "unit": "µM"}, {"measurement": "Activity", "setting": "HEK293 [2]", "result": "Non-Toxic"}, {"measurement": "Activity", "setting": "HEK293 [3]", "result": "Non-Toxic"}, {"measurement": "Drug metabolism", "setting": "[4]", "result": "Metabolite_Detected"}, {"measurement": "Drug metabolism", "setting": "[5]", "result": "Metabolite_Detected"}, {"measurement": "Drug metabolism", "setting": "[6]", "result": "Metabolite_Detected"}, {"measurement": "Drug metabolism", "setting": "[7]", "result": "Metabolite_Detected"}, {"measurement": "t1/2", "setting": "[8]", "result": 3.2, "unit": "h"}, {"measurement": "CL", "setting": "[9]", "result": 8.3, "unit": "mL/min/kg"}, {"measurement": "Vd", "setting": "[10]", "result": 2.3, "unit": "L/kg"}, {"measurement": "Cmax", "setting": "[11]", "result": 16800, "unit": "ng/mL"}, {"measurement": "Activity", "setting": "HEK293 [12]", "result": "Non-Toxic"}]}, {"smiles": "COc1cccc(-c2ccc(-n3cc(-c4cccc(C(=O)[O-])c4)nn3)cc2)c1OC.[Na+]", "values": [{"measurement": "solubility thermodynamic", "setting": "[13]", "result": 1530, "unit": "µg/mL"}, {"measurement": "remaining at 1 h", "setting": "[14]", "result": 75, "unit": "%"}, {"measurement": "Therm_solubility", "setting": "[15]", "result": "Soluble"}]}, {"smiles": "COc1ccc(OC)c(-c2ccc(NC(=O)c3ccncc3F)cc2)c1", "values": [{"measurement": "IC50", "setting": "[16]", "result": 1.4, "unit": "µM"}, {"measurement": "inhibition", "setting": "[17]", "result": 90.8, "unit": "%"}, {"measurement": "Activity", "setting": "HEK293 [1]", "result": 75.8, "unit": "%"}, {"measurement": "IC50", "setting": "ORAI1/STIM1", "result": 0.228, "unit": "µM"}, {"measurement": "inhibition", "setting": "[18]", "result": "Active"}, {"measurement": "inhibition", "setting": "[19]", "result": "Active"}, {"measurement": "inhibition", "setting": "[20]", "result": "Active"}, {"measurement": "Activity", "setting": "HEK293 [2]", "result": "Toxic"}, {"measurement": "Activity", "setting": "HEK293 [3]", "result": "Non-Toxic"}, {"measurement": "solubility thermodynamic", "setting": "[13]", "result": 0.28, "unit": "µg/mL"}, {"measurement": "remaining at 1 h", "setting": "[14]", "result": 15, "unit": "%"}, {"measurement": "Drug metabolism", "setting": "[21]", "result": "Metabolite_Detected"}, {"measurement": "Drug metabolism", "setting": "[22]", "result": "Metabolite_Detected"}]}, {"smiles": "CCCC(C)OC(=O)c1cnn(-c2ccc(-n3cc(-c4cccc(C(=O)O)c4)nn3)cc2)c1C(F)(F)F", "note": "(stereo not given)", "values": [{"measurement": "half-life", "setting": "[23]", "result": 1.3, "unit": "h"}]}]}
